According to article PMC3076219 (European journal of immunology, 2009):
“Also recorded” adds a separate entry of the source.

Assays:
FPR2 = FPR2 surface expression on monocytes; type: cell-based, human; details: Supporting information Fig. 2
CXCR2 [1] = assay: CXCR2 surface expression on monocytes; type: cell-based, human; details: Supporting information Fig. 2
neutrophils [2] = assay: Cross-desensitization of calcium mobilization of neutrophils; type: cell-based, human; details: WKYMVm first
monocytes [3] = assay: Migration of monocytes, 24-well Transwell; type: cell-based, human; details: LL-37 5 µM, Fig. 7F
Summary of the method: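 CFSE-labelled monocytes or THP-1 cells (5 µM, 5 min RT) at 2×10^6/mL in phenol-red-free RPMI 1640 with 1% FBS went in the Transwell upper chamber (3-µm pores). Stimuli in the lower chamber included CXCL1 50 nM, WKYMVm 5 µM and ATP/BzATP 50 µM. Cells were used with or without 20 min preincubation with 10 µM CXCR2 antagonist. Incubation at 37 °C lasted 90 min for monocytes and 2 h for THP-1. Lower-well cells were read at 495 nm against a standard curve, in quadruplicate.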

THP-1 cells = assay: Calcium mobilization in THP-1 cells; type: cell-based; details: Fig. 7C
Summary of the method: (§1)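 Peripheral blood monocytes (kit-isolated from PBMC, CD14-checked) or THP-1 cells at 10^7/mL were loaded with 5 µM Indo-1-AM for 7 min at 37 °C, then held 10 min at RT and washed in cold PBS. Cells were run at 2×10^6/mL in KRP (PBS, 1.5 mM CaCl2, 1.5 mM MgSO4). After baseline they got a first stimulus, then a second. Flow cytometry used 351 nm excitation and the 405:485 nm ratio, gating live cells. Three independent experiments.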

CXCR2 [4] = assay: CXCR2 surface expression on neutrophils, flow cytometry; type: cell-based, human; details: WKYMVm 1 µM, 10 µM, 100 µM; 3h; Fig. 2B
CXCR1 [5] = assay: CXCR1 surface expression on neutrophils, flow cytometry; type: cell-based, human; details: WKYMVm 1 µM, 10 µM, 100 µM; 3h; Fig. 2B
Summary of the method: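 Human blood neutrophils were isolated by dextran sedimentation and Ficoll (>95% CD16+) and held at 5×10^6/mL in RPMI 1640 with 1% FBS. They were treated 3h with a dose series (test peptide 1–10 µM; chemokines 1, 5, 10, 50 nM) or with 5 µM for 0.5–3h. Cells were blocked in 10% human serum and stained with anti-CXCR1-APC/anti-CXCR2-FITC or anti-P2X7-FITC, plus anti-CD16. Read-out was flow cytometry GMFI.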

neutrophils [6] = assay: Calcium mobilization of neutrophils; type: cell-based, human
monocytes [7] = assay: Calcium mobilization in monocytes; type: cell-based, human; details: ATP or WKYMVm first, then LL-37; Fig. 7D
Summary of the method: as §1

neutrophils [8] = details: cited from earlier work
neutrophils [9] = details: ref [66]; cited from earlier work
CXCR1 [10] = details: indirect, inside-out signaling; ref [16]; cited from earlier work
CXCR2 [11] = details: indirect, inside-out signaling; ref [16]; cited from earlier work
neutrophils [12] = details: ref [27]; cited from earlier work
neutrophils [13] = assay: Neutrophil migration, 24-well Transwell; type: cell-based, human; details: Fig. 6H
Summary of the method: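 CFSE-labelled human neutrophils (5 µM, 5 min RT) at 5×10^6/mL in phenol-red-free RPMI 1640 with 1% FBS went in the Transwell upper chamber (3-µm pores). The lower chamber held test peptide (1 or 5 µM) or medium. Some cells were first preincubated 20 min with 10 µM CXCR2 antagonist. After 1 h at 37 °C, migrated cells were read at 495 nm against a standard curve. Quadruplicate; unpaired t-test.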

Compound: WKYMVm [reference compound]
- FPR2 down-regulation on monocytes (FPR2): down regulated FPR2 and CXCR2
- CXCR2 down-regulation on monocytes (CXCR2 [1]): down regulated FPR2 and CXCR2
- cross-desensitization of CXCL1 response by WKYMVm (neutrophils [2]; then CXCL1, Supporting information Fig. 3E-F): this was the case for CXCL1
- cross-desensitization of LL-37 response by WKYMVm (neutrophils [2]; then LL-37, Supporting information Fig. 3C-D): able to block LL-37 stimulated calcium mobilization
- stimulation of migration of monocytes (monocytes [3]; CXCL1 50 nM, WKYMVm 5 µM, ATP 50 µM, BzATP 50 µM, 90 min, 37°C): only LL-37 stimulated migration of monocytes
- calcium signal in THP-1 cells (THP-1 cells): but not WKYMVm gives a robust calcium signal
- block of LL-37 induced signal by WKYMVm pretreatment (THP-1 cells; WKYMVm first, then LL-37, THP-1): does not block the LL-37 induced signal
- CXCR2 surface expression (CXCR2 [4]): caused down-regulation of both CXCR2 and CXCR1 expression with similar kinetics
- CXCR1 surface expression (CXCR1 [5]): caused down-regulation of both CXCR2 and CXCR1 expression with similar kinetics
- calcium flux response in the absence of extracellular Ca2+ (neutrophils [6]; PBS without calcium and magnesium, LL-37 5 µM, WKYMVm 5 µM, ATP 5 µM, Fig. 3C): capable of generating a calcium flux response
- cross-block of LL-37 stimulated calcium mobilization in monocytes (monocytes [7]): neither ATP nor WKYMVm cross-block LL-37 stimulated calcium mobilization

Compound: pertussis toxin [PTX]
- block of CXCL8, fMLF, LTB4, CXCL6, and MNCF stimulated neutrophil migration (neutrophils [8]; ref [33], [63], [65]): able to block
- block of FPR- and CXCR-induced oxidase activity of neutrophils (neutrophils [9]): able to block

Compound: TNFα
- CXCR1 down-regulation (CXCR1 [10]): cause down-regulation of CXCR2 and CXCR1
- CXCR2 down-regulation (CXCR2 [11]): cause down-regulation of CXCR2 and CXCR1

Compound: O=C(Nc1ccc([N+](=O)[O-])cc1O)Nc1ccccc1Br [SB225002]
- inhibition of [Ca2+]i of neutrophils treated with CXCL1 or CXCL8 (neutrophils [12]): dose dependent inhibition
- migration of SB225002 treated controls (neutrophils [13]; SB225002 10 µM without LL-37): did not interfere with cell migration
- inhibition of LL-37-induced neutrophil migration (neutrophils [13]; SB225002 10 µM, 20 min pretreatment, LL-37 5 µM, p<0.05): completely inhibited; also recorded: completely block
- inhibition of LL-37-stimulated monocyte migration (monocytes [3]; SB225002 10 µM, 20 min preincubation): blocked
- inhibition of neutrophil migration with CXCL1 or CXCL8 (neutrophils [8]; SB225002, ref [27]): dose dependent inhibition
- inhibition of CXCL1 and CXCL7 stimulated neutrophil migration (neutrophils [8]; ref [27]): completely inhibited
- inhibition of CXCL8 stimulated neutrophil migration (neutrophils [8]; ref [27]): partially inhibited
- reduction of [Ca2+]i for LL-37 (neutrophils [6]; SB225002 10 µM, then 180 s later LL-37 5 µM, Fig. 6A): > 90%
- inhibition of calcium mobilization for ATP (neutrophils [6]; SB225002 10 µM, ATP 5 µM, Fig. 6F): not for fMLF (Fig. 6E), ATP
- inhibition of calcium mobilization for CXCL1 (neutrophils [6]; SB225002 10 µM, CXCL1 10 nM, Fig. 6C): complete inhibition
- inhibition of calcium mobilization for CXCL7 (neutrophils [6]; SB225002 10 µM, CXCL7 10 nM, Fig. 6B): complete inhibition
- inhibition of CXCL8 stimulation ([Ca2+]i) (neutrophils [6]; SB225002 10 µM, CXCL8 10 nM, Fig. 6D): about 50%
- inhibition of calcium mobilization for WKYMVm (neutrophils [6]; SB225002 10 µM, WKYMVm 5 µM, Fig. 6G): not for fMLF (Fig. 6E), ATP (Fig. 6F) or WKYMVm
- inhibition of calcium mobilization for fMLF (neutrophils [6]; SB225002 10 µM, fMLF 100 nM, Fig. 6E): not for fMLF
